Entries after “also recorded” stand apart in the source; their conditions may differ. Ends that are not written are not given here.

A short description of data set [1]: Circular dichroism spectroscopy. In kind it is physicochemical. The following applies: 37 °C; for helicity, with TFE: 20% trifluoroethanol. Summed up:
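Peptides at 0.2 mg/mL (final) in 10 mM phosphate buffer, with or without 20% trifluoroethanol, held at 37 °C. Far-UV spectra recorded from 190 to 240 nm on a spectropolarimeter. Ellipticity in mdeg converted to mean residue ellipticity (deg cm² dmol⁻¹).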
In general terms: Circular dichroism is the unequal absorption of left and right circularly polarised light.

Data set [2] has as its system isolated human LDL. The data set can be described thus: Isothermal titration calorimetry, binding to LDL. The following applies: for binding to LDL by ITC: isolated human LDL injected into peptide, PBS pH 7.4. The procedure, abridged:
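Human LDL and HDL isolated by ultracentrifugation. Lipoprotein titrated into a cell holding peptide or buffer alone: one initial injection, then 35 injections spaced 180 s apart. Heat monitored throughout and thermograms integrated to isotherms.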
(In general: Isothermal titration calorimetry measures the heat released or taken up as one component is titrated into another.)

The test system of data set [3] is isolated human HDL. The data set can be described thus: Isothermal titration calorimetry, binding to HDL. The following applies: isolated human HDL injected into peptide, PBS pH 7.4. Summed up:
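Human HDL isolated by ultracentrifugation. Lipoprotein titrated into cell holding peptide or buffer alone: one small initial injection, then 35 injections, 180 s apart, with heat monitored continuously. Thermograms integrated to binding isotherms.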

The nature of data set [4]: DMP cross-linking, SDS-PAGE. As to conditions: PBS, DMP:peptide 30:1, 2 h room temperature. In kind it is physicochemical. The procedure, abridged: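 Homo-bifunctional amine-reactive crosslinker dimethylpimelimidate reacted with peptide at 30:1 molar ratio (crosslinker:peptide) in PBS for 2 h at room temperature. Quenched with 1 M Tris. Products resolved by SDS-PAGE under reducing conditions and stained with Coomassie blue to visualise oligomeric species.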

The target in data set [5] is human ABCA1 (Homo sapiens, UniProt O95477). The data set can be described thus: Cholesterol efflux, ABCA1 transfected BHK cells. As to conditions: ABCA1 expressing BHK cells, 18 h. The format is cell-based. The procedure, abridged:
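BHK cells stably expressing human ABCA1 labelled 18 h with [3H]cholesterol in DMEM plus 10% fetal calf serum. Cells were washed, then switched to serum-free DMEM with 0.1 mg/ml fatty acid-free BSA. Peptide over a concentration range, or PBS, added for 18 h. Media filtered, cells lysed in 0.1% SDS/0.1 N NaOH, both counted by liquid scintillation. Efflux = media counts/(media + cell counts) × 100.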

Data set [6] in a line: DMPC vesicle clearance. The format is physicochemical. As to conditions: peptide 100 ng/ml, DMPC 1 mg/ml, PBS, 24 °C, 60 min, absorbance 432 nm. The procedure, abridged: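 Multilamellar DMPC vesicles (1 mg/ml) made by resuspending dried lipid in PBS and vortexing for 5 min. Peptide added to 100 ng/ml final. Absorbance at 432 nm read every 5 s for 60 min at 24 °C with fast shaking to prevent settling. Turbidity compared with a PBS-only control.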

The test system of data set [7] is cells. As to conditions: ref [48]; cited from earlier work.
The subject of data set [8] is apoB containing lipoproteins in human plasma. The format is binding. The following applies: FPLC separation, VLDL plus LDL. Summed up: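 FITC-labelled peptide incubated with human plasma for 1 h at 37 °C. Separated on two Superose 6 columns in series in Tris buffer (10 mM Tris, 150 mM NaCl, 0.5 mM EDTA, 0.01% azide) at 0.5 mL/min, collecting 0.5 mL fractions. Enzymatic phospholipid assay located VLDL, LDL and HDL. Fluorescence read at ex 485 / em 535 nm. Each peak expressed as percent of total fluorescence.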

The test system of data set [9] is lipoproteins in human plasma. The data set can be described thus: Exchangeability of LDL-bound peptide among lipoproteins. The following applies: FITC labeled B38 on isolated LDL, then human plasma 1 h at 37 °C, FPLC. Summed up: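 FITC-labelled peptide co-incubated with isolated human LDL for 1 h at 37 °C. LDL repurified by FPLC to remove unbound peptide, and LDL fractions pooled and concentrated. Peptide-loaded LDL then incubated with PBS or human plasma for 1 h at 37 °C. Transfer of fluorescent peptide to other lipoprotein classes measured.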

For data set [10], the system named is human red blood cells. The data set can be described thus: Red blood cell lysis assay. In kind it is cell-based. The following applies: human RBCs, 0 – 100 µM, 2 h room temperature, 1% Triton X-100 = 100% lysis. The procedure, abridged: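 Human erythrocytes washed 5 times in PBS with 5% glucose, pH 7.4. Incubated with peptide at 0–100 µM for 2 h at room temperature, then pelleted at 1000×g for 5 min. Supernatant absorbance read at 450 nm. 1% Triton X-100 served as the 100% lysis reference.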

Data set [11] relates to BHK cells. The data set can be described thus: Visual cytotoxicity during cholesterol efflux experiments. The format is cell-based. The following applies: during the cholesterol efflux experiments.
Setting [12] is: 0.2 mg/mL peptide, 10 mM phosphate buffer.

Sequence of human ABCA1 (O95477 whole entry): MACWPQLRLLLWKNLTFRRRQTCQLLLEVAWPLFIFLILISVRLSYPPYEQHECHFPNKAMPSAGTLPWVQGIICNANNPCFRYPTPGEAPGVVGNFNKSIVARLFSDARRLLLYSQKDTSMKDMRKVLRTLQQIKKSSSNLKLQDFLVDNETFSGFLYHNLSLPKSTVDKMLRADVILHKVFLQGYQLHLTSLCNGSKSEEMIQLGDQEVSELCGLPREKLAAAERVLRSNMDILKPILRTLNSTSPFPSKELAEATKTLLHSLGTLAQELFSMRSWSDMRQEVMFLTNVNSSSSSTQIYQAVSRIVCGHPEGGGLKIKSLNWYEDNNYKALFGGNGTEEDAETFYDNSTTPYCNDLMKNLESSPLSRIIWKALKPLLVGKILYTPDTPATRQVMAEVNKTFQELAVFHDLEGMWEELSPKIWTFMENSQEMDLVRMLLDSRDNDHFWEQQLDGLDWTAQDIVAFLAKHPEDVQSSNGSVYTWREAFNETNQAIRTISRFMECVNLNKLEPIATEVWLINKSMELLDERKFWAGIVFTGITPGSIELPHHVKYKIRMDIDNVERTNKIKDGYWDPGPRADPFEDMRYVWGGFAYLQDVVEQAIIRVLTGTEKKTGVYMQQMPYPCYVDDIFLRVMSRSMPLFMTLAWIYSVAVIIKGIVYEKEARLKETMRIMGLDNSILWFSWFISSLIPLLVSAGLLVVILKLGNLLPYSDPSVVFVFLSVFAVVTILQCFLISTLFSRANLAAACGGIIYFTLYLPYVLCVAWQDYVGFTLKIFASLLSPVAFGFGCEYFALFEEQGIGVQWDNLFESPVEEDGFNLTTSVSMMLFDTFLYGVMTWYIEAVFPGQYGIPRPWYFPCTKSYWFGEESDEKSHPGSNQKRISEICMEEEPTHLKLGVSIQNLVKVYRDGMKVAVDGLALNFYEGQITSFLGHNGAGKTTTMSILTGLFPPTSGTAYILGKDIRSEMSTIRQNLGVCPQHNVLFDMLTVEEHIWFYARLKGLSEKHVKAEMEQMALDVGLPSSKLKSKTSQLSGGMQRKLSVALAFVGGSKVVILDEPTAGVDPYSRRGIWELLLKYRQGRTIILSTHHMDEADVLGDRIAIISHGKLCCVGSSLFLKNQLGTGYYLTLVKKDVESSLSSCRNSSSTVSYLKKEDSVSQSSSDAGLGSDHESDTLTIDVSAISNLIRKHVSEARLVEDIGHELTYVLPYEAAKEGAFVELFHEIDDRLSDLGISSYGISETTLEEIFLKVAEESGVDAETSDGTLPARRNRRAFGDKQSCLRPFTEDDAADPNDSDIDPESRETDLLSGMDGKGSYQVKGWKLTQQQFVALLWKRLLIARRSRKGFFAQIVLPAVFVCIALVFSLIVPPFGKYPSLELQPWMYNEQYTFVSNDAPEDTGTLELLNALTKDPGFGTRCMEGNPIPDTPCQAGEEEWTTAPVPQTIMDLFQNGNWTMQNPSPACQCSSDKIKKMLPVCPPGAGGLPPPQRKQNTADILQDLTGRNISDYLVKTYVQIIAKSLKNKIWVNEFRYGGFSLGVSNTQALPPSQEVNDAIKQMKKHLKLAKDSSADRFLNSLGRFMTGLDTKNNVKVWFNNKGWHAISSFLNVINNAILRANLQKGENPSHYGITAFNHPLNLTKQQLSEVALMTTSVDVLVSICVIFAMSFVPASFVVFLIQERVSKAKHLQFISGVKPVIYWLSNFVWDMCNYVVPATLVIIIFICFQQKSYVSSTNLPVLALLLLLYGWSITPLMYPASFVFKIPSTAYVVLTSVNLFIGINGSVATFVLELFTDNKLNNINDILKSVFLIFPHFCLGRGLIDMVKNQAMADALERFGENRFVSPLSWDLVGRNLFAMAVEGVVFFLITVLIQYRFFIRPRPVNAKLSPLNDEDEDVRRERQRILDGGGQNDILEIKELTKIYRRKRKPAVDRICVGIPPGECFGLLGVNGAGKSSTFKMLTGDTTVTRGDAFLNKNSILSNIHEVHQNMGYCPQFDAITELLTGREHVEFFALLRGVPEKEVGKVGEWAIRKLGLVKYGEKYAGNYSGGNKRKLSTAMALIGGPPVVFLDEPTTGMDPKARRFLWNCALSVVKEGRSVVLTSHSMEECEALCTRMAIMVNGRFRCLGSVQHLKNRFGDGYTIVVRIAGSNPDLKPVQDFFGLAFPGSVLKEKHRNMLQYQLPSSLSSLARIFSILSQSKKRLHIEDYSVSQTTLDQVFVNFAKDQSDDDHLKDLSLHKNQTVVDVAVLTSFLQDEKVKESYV

For the substance EKLKAKLKEGGEKLKAKLKE [FLANK], the “helicity, with TFE” value in data set [1] (setting [12]) worked out at 38%. Moreover, the “secondary structure by CD, aqueous solution” value in data set [1] (10 mM phosphate buffer, no TFE) is “random coil structure”. Moreover, the “binding to LDL by ITC” value in [2] is given as “did not appear to bind strongly to either lipoprotein”. The “binding to HDL by ITC” value in [3] was “did not appear to bind strongly to either lipoprotein”. In addition, the “oligomeric forms in aqueous solution” value in data set [4] was “only found as monomer and dimer in aqueous solution”. Moreover, the “cholesterol efflux, ABCA1 cells” value in [5] is on record as “ineffective in promoting cholesterol efflux”. Moreover, the “solubilization / clearance of DMPC vesicles” value (“solubilization / clearance” below) in data set [6] is “did not solubilize DMPC vesicles”.

In the case of “EKLKAKLKEGGKATLELSPWQMSALVQVHASQPSSFHDFPDLGGEKLKAKLKE [B61]”, the “helicity, with TFE” value in data set [1] (setting [12]) worked out at 60%. For the same substance, the “secondary structure by CD, aqueous solution” value in [1] (10 mM phosphate buffer, no TFE) was “random coil structure”.

For the substance “apoB: large amphipathic protein, structural scaffold of several classes of lipoproteins”, in [7], the “cholesterol efflux from cells” value is “does not promote cholesterol efflux from cells”.

For the substance “DWLKAFYDKVAEKLKEAFPDWAKAAYDKAAEKAKEAA [5A, reference compound]”, the “solubilization / clearance” value in data set [6] is “rapidly cleared the solution”.

As to “EKLKAKLKEGGQELQRYLSLVGQVYSTLVTYISDWWTLGGEKLKAKLKE [B38]”, the “helicity, with TFE” value in data set [1] (setting [12]) was found to be 59%. For the same substance, the “helicity, aqueous solution” value in [1] (0.2 mg/mL peptide, 10 mM phosphate buffer, no TFE) is 40.1%. In addition, the “secondary structure by CD, aqueous solution” value in data set [1] (10 mM phosphate buffer, no TFE) is listed as “α-helical secondary structure; also recorded: formed an α-helix in aqueous buffer”. Also, the “helicity, with POPC vesicles” value in data set [1] (POPC vesicles added (also printed POPS)) came to 42.4%. Moreover, the “secondary structure by CD, with POPC vesicles” value in [1] (POPC vesicles added) is “slight increase in helicity”. The “total binding energy for LDL relative to HDL” value in data set [2] (ITC, isolated human LDL vs. HDL) amounted to 2.7 times. Besides, the “lipoprotein binding of synthesized HCD peptides” value in data set [2] (ITC, lipoprotein class not specified) is “showed significant lipoprotein binding capacity”. In addition, the “shape of ITC thermal energy curve” value in data set [2] (binding to lipoprotein particles) is “U-shaped curve”. Besides, the “binding to LDL by ITC” value in data set [2] was “high affinity binding to both isolated HDL and LDL; also recorded: only peptide with significant binding affinity for LDL”. Besides, the “binding energy in buffer control” value in data set [2] (peptide in buffer control (no LDL)) is given as “lack of significant binding energy”. Also, the “binding to HDL by ITC” value in [3] was “high affinity binding to both isolated HDL and LDL; also recorded: found to bind to high density lipoprotein (HDL) but with lower affinity than LDL”. In data set [4], the “oligomeric forms in aqueous solution” value was “presence of B38 oligomers in aqueous solution”. The “percent of peptide bound to apoB containing lipoproteins” value in data set [8] was determined as 17%. The exchangeability between lipoproteins entry in [9] is recorded as “could exchange between lipoproteins; also recorded: exchangeable between lipoproteins”. In data set [5], the “cholesterol efflux, ABCA1 cells” value was “capable of ABCA1-dependent cholesterol efflux from cells; also recorded: promotes ABCA1 specific cholesterol efflux”. The “solubilization / clearance” value in [6] is listed as “rapidly cleared the solution; also recorded: does not clear DMPC vesicles as rapidly”. In data set [10], the “concentration above which a small amount of red cell lysis occurs” value was “above 30 uM”. The “visual evidence of cytotoxicity” value in [11] is “no visual evidence of cytotoxicity was observed”.

With “EKLKAKLKEGGLNIKRGIISALLVPPETEEAGGEKLKAKLKE [B04]”, the “helicity, with TFE” value in data set [1] (setting [12]) amounted to 43%. Also, the “secondary structure by CD, aqueous solution” value in [1] (10 mM phosphate buffer, no TFE) is recorded as “random coil structure”.

Turning to “EKLKAKLKEGGGLSDEAVTSLLPQLIEVSSPGGEKLKAKLKE [B07]”, in [1] (setting [12]), the “helicity, with TFE” value is 40%. Also, in [1] (10 mM phosphate buffer, no TFE), the “secondary structure by CD, aqueous solution” value was “random coil structure”.
